Test results published in ChEMBL document CHEMBL2169858, “Design and synthesis of indomethacin analogues that inhibit P-glycoprotein and/or multidrug resistant protein without COX inhibitory activity” (J Med Chem, 2012).
Several values for one entry are separate records, joined by “and”; a condition that tells them apart may be missing. Equal values may be shown once.

Assays:
[1] = molecular target: ATP-dependent translocase ABCB1 (Homo sapiens, UniProt P08183); assay: Inhibition of human recombinant P-glycoprotein after 40 mins by Pgp-Glo assay
ATP-dependent translocase ABCB1, sequence (P08183 whole entry): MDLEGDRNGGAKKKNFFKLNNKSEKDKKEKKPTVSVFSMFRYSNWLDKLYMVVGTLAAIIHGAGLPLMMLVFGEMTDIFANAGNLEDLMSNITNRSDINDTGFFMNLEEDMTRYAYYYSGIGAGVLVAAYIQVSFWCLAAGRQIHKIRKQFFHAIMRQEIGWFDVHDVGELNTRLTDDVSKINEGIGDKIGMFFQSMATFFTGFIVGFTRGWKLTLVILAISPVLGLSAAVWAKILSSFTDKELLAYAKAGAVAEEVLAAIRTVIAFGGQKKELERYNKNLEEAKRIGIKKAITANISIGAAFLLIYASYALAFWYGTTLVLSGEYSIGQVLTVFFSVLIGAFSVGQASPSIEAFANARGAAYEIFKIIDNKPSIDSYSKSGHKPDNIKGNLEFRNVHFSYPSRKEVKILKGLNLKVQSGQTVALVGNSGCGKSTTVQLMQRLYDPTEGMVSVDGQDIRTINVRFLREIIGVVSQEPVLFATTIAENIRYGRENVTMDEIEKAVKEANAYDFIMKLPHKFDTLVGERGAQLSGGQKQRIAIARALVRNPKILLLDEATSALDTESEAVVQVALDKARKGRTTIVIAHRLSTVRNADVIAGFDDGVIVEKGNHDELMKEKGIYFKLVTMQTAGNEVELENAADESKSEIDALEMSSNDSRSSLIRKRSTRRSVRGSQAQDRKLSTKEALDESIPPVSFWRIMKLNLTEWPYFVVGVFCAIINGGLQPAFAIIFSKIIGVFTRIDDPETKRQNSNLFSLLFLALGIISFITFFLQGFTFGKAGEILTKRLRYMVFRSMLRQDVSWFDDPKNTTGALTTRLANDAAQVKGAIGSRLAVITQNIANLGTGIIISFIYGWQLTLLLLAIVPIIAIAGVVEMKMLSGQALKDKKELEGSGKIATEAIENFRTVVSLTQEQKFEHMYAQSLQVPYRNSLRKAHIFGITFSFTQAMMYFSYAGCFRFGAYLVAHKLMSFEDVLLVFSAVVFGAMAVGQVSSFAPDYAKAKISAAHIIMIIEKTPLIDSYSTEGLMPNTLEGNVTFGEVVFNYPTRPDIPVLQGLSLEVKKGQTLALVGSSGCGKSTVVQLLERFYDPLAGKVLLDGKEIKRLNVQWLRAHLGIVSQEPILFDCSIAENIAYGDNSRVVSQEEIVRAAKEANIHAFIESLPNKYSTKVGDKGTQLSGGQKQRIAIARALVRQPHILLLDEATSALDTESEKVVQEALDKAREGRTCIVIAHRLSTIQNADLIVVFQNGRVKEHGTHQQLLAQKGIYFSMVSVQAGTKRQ
Method in brief: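 Recombinant human P-gp membranes were incubated with test compound (dilution series, 0.781–200 μM) and 5 mM MgATP at 37 °C for 40 min. ATP detection buffer was added and luminescence developed at room temperature for 20 min. IC50 was fitted to concentration–luminescence data by nonlinear least squares.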

[2] = molecular target: T1, Prostaglandin G/H synthase 1 (Ovis aries, UniProt P05979); assay: Inhibition of ovine COX1 by colorimetric assay
T1 sequence (P05979 whole entry): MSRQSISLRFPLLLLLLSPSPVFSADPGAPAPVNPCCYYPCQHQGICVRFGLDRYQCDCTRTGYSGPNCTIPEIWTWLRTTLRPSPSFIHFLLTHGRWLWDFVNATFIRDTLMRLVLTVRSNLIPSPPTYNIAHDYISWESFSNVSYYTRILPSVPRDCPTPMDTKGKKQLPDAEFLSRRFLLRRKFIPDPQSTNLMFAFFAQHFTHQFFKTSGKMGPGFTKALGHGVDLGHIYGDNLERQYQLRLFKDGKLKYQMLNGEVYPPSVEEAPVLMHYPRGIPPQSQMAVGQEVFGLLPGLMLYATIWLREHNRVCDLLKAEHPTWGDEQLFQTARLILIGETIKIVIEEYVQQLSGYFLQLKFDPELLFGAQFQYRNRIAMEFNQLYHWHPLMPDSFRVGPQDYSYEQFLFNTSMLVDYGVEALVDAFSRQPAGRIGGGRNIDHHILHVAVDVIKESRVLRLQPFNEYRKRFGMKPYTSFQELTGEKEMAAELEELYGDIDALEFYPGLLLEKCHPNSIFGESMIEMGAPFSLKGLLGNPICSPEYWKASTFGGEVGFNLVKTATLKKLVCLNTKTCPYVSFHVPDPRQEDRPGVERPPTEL
Method in brief: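 Colorimetric ovine COX inhibitor screening kit, run per the supplier's protocol. Each experiment was done at least four times and reported as mean ± SEM.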

[3] = molecular target: Multidrug resistance-associated protein 1 (Homo sapiens, UniProt P33527); assay: Inhibition of human MRP1 in human T98G cells assessed as potentiation of doxorubicin induced cytotoxicity at 50 uM pre-incubated for 2 hrs before doxorubicin addition and measured 4 days after doxorubicin exposure by MTT assay relative to untreated control; format: cell-based; conditions: 96 h
Multidrug resistance-associated protein 1, sequence (P33527 whole entry): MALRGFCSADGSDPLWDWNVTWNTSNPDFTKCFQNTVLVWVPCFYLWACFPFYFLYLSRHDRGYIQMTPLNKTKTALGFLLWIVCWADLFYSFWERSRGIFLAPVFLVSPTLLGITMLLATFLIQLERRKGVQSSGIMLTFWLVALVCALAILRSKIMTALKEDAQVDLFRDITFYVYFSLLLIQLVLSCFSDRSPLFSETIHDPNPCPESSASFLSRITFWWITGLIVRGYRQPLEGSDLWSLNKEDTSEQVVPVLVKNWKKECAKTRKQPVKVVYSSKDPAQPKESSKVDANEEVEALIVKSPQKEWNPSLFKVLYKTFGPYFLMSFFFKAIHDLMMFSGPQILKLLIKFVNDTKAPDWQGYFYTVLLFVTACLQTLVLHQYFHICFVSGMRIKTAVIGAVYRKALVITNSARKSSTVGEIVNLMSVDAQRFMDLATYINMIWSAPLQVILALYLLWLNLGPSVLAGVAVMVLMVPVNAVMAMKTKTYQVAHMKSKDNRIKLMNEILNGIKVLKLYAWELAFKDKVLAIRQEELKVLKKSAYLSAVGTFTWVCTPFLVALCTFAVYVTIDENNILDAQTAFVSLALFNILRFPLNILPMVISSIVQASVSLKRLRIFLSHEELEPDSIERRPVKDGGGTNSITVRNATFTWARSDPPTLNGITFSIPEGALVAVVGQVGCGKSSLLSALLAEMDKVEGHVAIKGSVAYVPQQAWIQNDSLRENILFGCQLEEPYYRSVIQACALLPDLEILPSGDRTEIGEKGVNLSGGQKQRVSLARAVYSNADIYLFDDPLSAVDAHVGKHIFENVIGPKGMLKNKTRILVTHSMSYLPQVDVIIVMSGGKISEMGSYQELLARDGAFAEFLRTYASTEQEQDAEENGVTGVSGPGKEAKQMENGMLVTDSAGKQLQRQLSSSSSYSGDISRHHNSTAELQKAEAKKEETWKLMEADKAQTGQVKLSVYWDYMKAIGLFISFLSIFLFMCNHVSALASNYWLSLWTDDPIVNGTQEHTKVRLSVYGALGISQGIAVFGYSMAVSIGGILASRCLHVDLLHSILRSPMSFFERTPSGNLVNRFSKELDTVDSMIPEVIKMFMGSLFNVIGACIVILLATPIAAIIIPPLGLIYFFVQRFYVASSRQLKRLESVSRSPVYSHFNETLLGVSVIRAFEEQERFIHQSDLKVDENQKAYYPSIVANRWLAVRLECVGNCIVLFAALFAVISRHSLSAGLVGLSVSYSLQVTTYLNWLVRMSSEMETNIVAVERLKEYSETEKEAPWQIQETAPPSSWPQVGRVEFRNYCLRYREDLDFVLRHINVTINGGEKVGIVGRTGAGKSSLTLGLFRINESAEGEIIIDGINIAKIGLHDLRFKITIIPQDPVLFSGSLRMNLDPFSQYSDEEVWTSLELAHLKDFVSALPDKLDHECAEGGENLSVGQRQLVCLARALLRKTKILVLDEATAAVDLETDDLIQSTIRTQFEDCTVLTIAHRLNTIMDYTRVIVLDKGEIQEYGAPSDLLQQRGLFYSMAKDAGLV

[4] = test system: T98G; assay: Cytotoxicity against human T98G cells assessed as inhibition of cell growth at 1 uM by MTT assay; format: functional; conditions: read-out: GI

Row | IC50 [1] | IC50 [2] | SMILES | inhibition (INH) [3] | inhibition of growth at 1 µM [4]
1 | 20 µM | 0.01 µM | Cc1c(CC(=O)O)c2ccccc2n1C(=O)c1ccc(Cl)cc1 |  | 
2 | 20 µM | > 400 µM | CCc1c(CC(=O)O)c2ccccc2n1C(=O)c1ccc(Cl)cc1 | Active | 
3 | 18 µM | > 400 µM | O=C(O)Cc1c(-c2ccccc2)n(C(=O)c2ccc(Cl)cc2)c2ccccc12 | Active | 
4 | 15 µM | > 400 µM | COc1cccc2c(CC(=O)O)c(C)n(C(=O)c3ccc(Cl)cc3)c12 | Active | 
5 | 9.8 µM | > 200 µM | COc1ccc2c(CC(=O)O)c(C)n(C(=O)c3ccc(Cl)cc3)c2c1 |  | 
6 | 17 µM | > 400 µM | CCc1cccc2c(CC(=O)O)cn(C(=O)c3ccc(Cl)cc3)c12 | Not Active | 
7 |  |  | COc1cccc2c1C(=O)c1c(O)c3c(c(O)c1C2=O)C[C@@](O)(C(=O)CO)C[C@@H]3O[C@H]1C[C@H](N)[C@H](O)[C@H](C)O1 [DOXORUBICIN] |  | 40%
8 | 32 µM and 28 µM |  | COc1ccc2c(c1)c(CC(=O)O)c(C)n2C(=O)c1ccc(Cl)cc1 [INDOMETHACIN] |  | 
